# Measurements taken from ChEMBL document CHEMBL4316659, “Selective Antiproliferative Withanolides from Species in the Genera Eriolarynx and Deprea” (J Nat Prod, 2019).
# What was measured:
# A549 = experiment: Antiproliferative activity against human A549 cells incubated for 48 hrs by SRB assay; assay type: functional; details: A549, 48 h
# How it was run: (§1)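 Cells kept in RPMI 1640 with 5% FBS and 2 mM L-glutamine at 37 °C under 5% CO2. Seeded at 2500 (A549, HBL-100, HeLa, SW1573) or 5000 (T-47D, WiDr, BJ-hTERT) cells/well and left 24 h. Compounds added as serial dilutions (0.01−100 μM) for 48 h. SRB staining read at 530 and 620 nm. GI50 calculated by NCI formulas. Mean of at least two independent experiments ± SD.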
# HBL-100 = experiment: Antiproliferative activity against human HBL100 cells incubated for 48 hrs by SRB assay; assay type: functional; details: HBL-100, 48 h; how it was run: as §1
# HeLa = experiment: Antiproliferative activity against human HeLa cells incubated for 48 hrs by SRB assay; assay type: functional; how it was run: as §1
# SW1573 [1] = experiment: Antiproliferative activity against human SW1573 cells incubated for 48 hrs by SRB assay; assay type: functional; details: SW1573, 48 h; how it was run: as §1
# T47D = experiment: Antiproliferative activity against human T47D cells incubated for 48 hrs by SRB assay; assay type: functional; how it was run: as §1
# WiDr = experiment: Antiproliferative activity against human WiDr cells incubated for 48 hrs by SRB assay; assay type: functional; how it was run: as §1
# [2] = Antiproliferative activity against human hTERT-BJ cells incubated for 48 hrs by SRB assay; assay type: cell-based; how it was run: as §1
# [3] = Ratio of GI50 for antiproliferative activity against human hTERT-BJ cells incubated for 48 hrs by SRB assay to GI50 for antiproliferative activity against human A549 cells incubated for 48 hrs by SRB assay
# How it was run: (§2)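 Selectivity is GI50 in the nontumor BJ-hTERT fibroblasts divided by GI50 in each tumor line. All values come from the same 48 h SRB assay, with 0.01−100 μM serial dilutions.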
# [4] = Ratio of GI50 for antiproliferative activity against human hTERT-BJ cells incubated for 48 hrs by SRB assay to GI50 for antiproliferative activity against human HBL100 cells incubated for 48 hrs by SRB assay; how it was run: as §2
# [5] = Ratio of GI50 for antiproliferative activity against human hTERT-BJ cells incubated for 48 hrs by SRB assay to GI50 for antiproliferative activity against human HeLa cells incubated for 48 hrs by SRB assay; assay type: toxicity, cell-based; details: hTERT-BJ cells versus HeLa cells, read-out: RatioGI50; how it was run: as §2
# [6] = Ratio of GI50 for antiproliferative activity against human hTERT-BJ cells incubated for 48 hrs by SRB assay to GI50 for antiproliferative activity against human SW1573 cells incubated for 48 hrs by SRB assay; assay type: toxicity, cell-based; details: hTERT-BJ cells versus SW1573 cells, read-out: RatioGI50; how it was run: as §2
# [7] = Ratio of GI50 for antiproliferative activity against human hTERT-BJ cells incubated for 48 hrs by SRB assay to GI50 for antiproliferative activity against human T47D cells incubated for 48 hrs by SRB assay; assay type: toxicity, cell-based; details: hTERT-BJ cells versus T47D cells, read-out: RatioGI50; how it was run: as §2
# [8] = Ratio of GI50 for antiproliferative activity against human hTERT-BJ cells incubated for 48 hrs by SRB assay to GI50 for antiproliferative activity against human WiDr cells incubated for 48 hrs by SRB assay; assay type: toxicity, cell-based; details: hTERT-BJ cells versus WiDr cells, read-out: RatioGI50; how it was run: as §2
# SW1573 [9] = experiment: Antiproliferative activity against human SW1573 cells incubated for 48 hrs in absence of P-gp and CYP3A4/5 inhibitor verapamil by SRB assay; assay type: functional; details: SW1573, 48 h
# How it was run: (§3)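 Wild-type SW1573 (2500 cells/well) and P-gp-overexpressing SW1573/Pgp (5000 cells/well) in RPMI 1640 with 5% FBS. Seeded 24 h, then exposed 48 h to serial dilutions (0.01−100 μM) with or without 10 μM verapamil (final) in the medium. Paclitaxel and vinblastine were reference drugs. SRB read at 530/620 nm. GI50 by NCI formulas, mean of at least two independent experiments ± SD.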
# SW1573 [10] = experiment: Antiproliferative activity against human SW1573 cells over-expressing P-gp incubated for 48 hrs in absence of P-gp and CYP3A4/5 inhibitor verapamil by SRB assay; assay type: functional; details: SW1573, 48 h; how it was run: as §3
# SW1573 [11] = experiment: (§4) Resistance factor, ratio of GI50 for Antiproliferative activity against human SW1573 cells over-expressing P-gp incubated for 48 hrs in absence of P-gp and CYP3A4/5 inhibitor verapamil by SRB assay to GI50 for antiproliferative activity against human SW1573 cells incubated for 48 hrs in absence of P-gp and CYP3A4/5 inhibitor verapamil by SRB assay; assay type: functional
# How it was run: (§5)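 Resistance factor is GI50 in SW1573/Pgp divided by GI50 in wild-type SW1573. Both come from 48 h SRB assays, run with 10 μM verapamil (final) or without it.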
# SW1573 [12] = experiment: Antiproliferative activity against human SW1573 cells incubated for 48 hrs in presence of P-gp and CYP3A4/5 inhibitor verapamil by SRB assay; assay type: functional; details: SW1573, 48 h; how it was run: as §3
# SW1573 [13] = experiment: Antiproliferative activity against human SW1573 cells over-expressing P-gp incubated for 48 hrs in presence of P-gp and CYP3A4/5 inhibitor verapamil by SRB assay; assay type: functional; details: SW1573, 48 h; how it was run: as §3
# SW1573 [14] = experiment: as §4, with “presence” for “absence”; assay type: functional; how it was run: as §5
Structure (SMILES),GI50 (A549) [µM],GI50 (HBL-100) [µM],GI50 (HeLa) [µM],GI50 (SW1573 [1]) [µM],GI50 (T47D) [µM],GI50 (WiDr) [µM],GI50 at 48 h [2] [µM],RatioGI50 [3],RatioGI50 [4],selectivity ratio at 48 h [5],selectivity ratio at 48 h [6],selectivity ratio at 48 h [7],selectivity ratio at 48 h [8],GI50 (SW1573 [9]) [µM],GI50 (SW1573 [10]) [µM],RatioGI50 (SW1573 [11]),GI50 (SW1573 [12]) [µM],GI50 (SW1573 [13]) [µM],RatioGI50 (SW1573 [14])
CC1=C(C)C(=O)O[C@@H]([C@](C)(O)[C@H]2CC[C@H]3[C@@H]4[C@@H](O)C=C5[C@@H](O)C=CC(=O)[C@]5(C)[C@H]4CC[C@]23C)C1,> 10,4.8,5.3,4.1,> 10,> 10,> 10,2 - 10,2 - 10,2 to 10,2 to 10,2 to 10,2 to 10,3.4,3.2,0.9,4.2,3.2,0.8
C[C@]1(O)CC[C@H]2[C@H]3[C@H](O[C@]4([C@@H]5C[C@]6(C)C(=O)O[C@H]5C[C@@]6(C)O)CC[C@@]31O4)[C@@H](O)[C@]13O[C@H]1C=CC(=O)[C@]23C,> 10,> 10,> 10,> 10,> 10,> 10,,,,2 to 10,2 to 10,2 to 10,2 to 10,,,,,,
CC1=C(C)C(=O)O[C@@H]([C@]2(C)OC(O)[C@]34CC[C@H]5[C@@H]([C@H](O)C=C6CC=CC(=O)[C@@]65C)[C@@H]3CC[C@H]24)C1 (some centres not stated),> 10,> 10,> 10,> 10,> 10,> 10,,,,2 to 10,2 to 10,2 to 10,2 to 10,,,,,,
CC1=C(C)C(=O)O[C@@H]([C@]2(C)OC(O)[C@]34CC[C@H]5[C@@H]([C@@H](O)C=C6[C@@H](O)C=CC(=O)[C@@]65C)[C@@H]3CC[C@H]24)C1 (mixture of isomers),> 10,> 10,> 10,> 10,> 10,> 10,> 10,2 - 10,2 - 10,2 to 10,2 to 10,2 to 10,2 to 10,,,,,,
CO[C@H]1O[C@@](C)([C@H]2CC(C)=C(C)C(=O)O2)[C@H]2CC[C@H]3[C@@H]4[C@@H](O)C=C5[C@@H](O)C=CC(=O)[C@]5(C)[C@H]4CC[C@]123,3.1,3.6,3.2,3.3,3.9,> 10,> 10,2 - 10,2 - 10,2 to 10,2 to 10,2 to 10,2 to 10,3,3.3,1.1,3.5,2.3,0.7
CC[C@]1(O)C[C@@H]2CN(CCc3c([nH]c4ccccc34)[C@@](C(=O)OC)(c3cc4c(cc3OC)N(C)[C@H]3[C@@](O)(C(=O)OC)[C@H](OC(C)=O)[C@]5(CC)C=CCN6CC[C@]43[C@@H]65)C2)C1 [VINBLASTINE],,,,,,,,,,,,,,0.0009,2.05,2388,0.0008,0.001,1.3
CC1=C(C)C(=O)O[C@@H]([C@]2(C)OC(O)[C@]34CC[C@H]5[C@@H]([C@H](O)C=C6C=CCC(=O)[C@@]65C)[C@@H]3CC[C@H]24)C1 (some centres not stated),> 10,> 10,> 10,> 10,> 10,> 10,,,,2 to 10,2 to 10,2 to 10,2 to 10,,,,,,
